{
  "source": "ChEMBL document CHEMBL3352816",
  "about": "“Synthesis and antiproliferative activity of imidazo[2,1-b][1,3,4]thiadiazole derivatives” (Bioorg Med Chem Lett, 2014)",
  "key": {"[1]": {"assay": "Growth inhibition of human Leukemia cells", "type": "functional", "settings": "Leukemia cell"}, "[2]": {"assay": "Cell cycle arrest in human NALM6 cells assessed as accumulation at subG1 phase after 48 hrs using propidium iodide by FACS analysis", "type": "functional, cell-based", "settings": "NALM-6", "summary_of_the_method": "(§1)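 Reh and Nalm6 cells exposed 48 h to 0.1, 0.5, 1 and 5 µM, harvested, stained with propidium iodide and analysed by flow cytometry. Gated fractions were sub G1, G1, S and G2. DMSO-treated cells served as vehicle control. Three independent experiments for Reh and two for Nalm6.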"}, "REH [3]": {"tested_on": "REH", "assay": "Induction of apoptosis in human REH cells assessed as late apoptotic cells at 1 uM after 48 hrs using annexin-v-FITC/propidium iodide by FACS analysis (reference value: 5.51 %)", "type": "functional"}, "REH [4]": {"tested_on": "REH", "assay": "Cell cycle arrest in human REH cells assessed as reduction of cells in G2/M phase after 48 hrs using propidium iodide by FACS analysis", "type": "functional, cell-based", "summary_of_the_method": "as §1"}, "REH [5]": {"tested_on": "REH", "assay": "Cell cycle arrest in human REH cells assessed as reduction of cells in G1 phase after 48 hrs using propidium iodide by FACS analysis", "type": "functional, cell-based", "summary_of_the_method": "as §1"}, "REH [6]": {"tested_on": "REH", "assay": "Induction of apoptosis in human REH cells assessed as induction of ROS production at 1 uM after 10 mins by flow cytometric analysis (reference value: 0.09 %)", "type": "functional"}, "REH [7]": {"tested_on": "REH", "assay": "Induction of apoptosis in human REH cells assessed as reduction of KU70 protein expression at 1 uM after 48 hrs by Western blot analysis", "type": "functional, cell-based", "summary_of_the_method": "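Reh cells exposed 48 h to 500 nM or 1 µM, with DMSO-treated cells as control; cell lysates probed by western blot with specific primary antibodies against KU70, PARP1, caspases 3, 8 and 9, BID and FAS; tubulin shown as loading reference.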"}, "NALM-6": {"tested_on": "NALM-6", "assay": "Cytotoxicity against human NALM6 cells assessed as reduction in cell viability at 0.1 to 10 uM by trypan blue exclusion assay", "type": "functional, cell-based", "settings": "TDE = time-dependent effect", "summary_of_the_method": "(§2)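 Reh, K562 and Nalm6 leukemic cells were treated with 10, 50, 100 and 250 µM or with 0.1, 0.5, 1, 5 and 10 µM (compounds dissolved in DMSO). Viability was scored by trypan blue after 24, 48 and 72 h. DMSO-treated cells served as vehicle control.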"}, "REH [8]": {"tested_on": "REH", "assay": "Induction of apoptosis in human REH cells assessed as induction of ROS production at 100 nM after 10 mins by flow cytometric analysis (reference value: 0.33 %)", "type": "functional"}, "[9]": {"assay": "Growth inhibition of human Melanoma cells", "type": "functional", "settings": "Melanoma cell"}, "[10]": {"assay": "Growth inhibition of human Prostate cancer cells", "type": "functional", "settings": "Cancer cell lines"}, "[11]": {"assay": "Growth inhibition of human Colon cancer cells", "type": "functional", "settings": "Cancer cell lines"}, "K562": {"tested_on": "K562", "assay": "Cytotoxicity against human K562 cells assessed as reduction in cell viability at 0.1 to 10 uM by trypan blue exclusion assay", "type": "functional, cell-based", "settings": "TDE = time-dependent effect", "summary_of_the_method": "as §2"}, "REH [12]": {"tested_on": "REH", "assay": "Induction of apoptosis in human REH cells assessed as caspase 8 cleavage after 48 hrs by Western blot analysis", "type": "functional, cell-based", "summary_of_the_method": "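Reh cell lysates were prepared after 48 h treatment at 500 nM and 1 µM, with DMSO-treated cells as control. Western blotting used primary antibodies against KU70, PARP1, caspase 3, BID, caspase 9, FAS and caspase 8, with tubulin also probed.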"}},
  "note": "Calls of active or inactive are those of the source. No cut-off for these calls is given here.",
  "data": [
    {"smiles": "O=Cc1c(-c2ccc(Br)cc2)nc2sc(Cc3ccccc3)nn12", "values": [
      {"measurement": "GI50", "setting": "[1]", "value": 1.41, "unit": "µM"},
      {"measurement": "TGI", "setting": "[1]", "value": 13.5, "unit": "µM"},
      {"measurement": "Activity", "setting": "[2]", "value": "Dose-dependent effect"},
      {"measurement": "Activity", "setting": "REH [3]", "value": 51.32, "unit": "%"},
      {"measurement": "Activity", "setting": "REH [4]", "value": "Dose-dependent effect"},
      {"measurement": "Activity", "setting": "REH [5]", "value": "Dose-dependent effect"},
      {"measurement": "Activity", "setting": "REH [6]", "value": 0.36, "unit": "%"},
      {"measurement": "Activity", "setting": "REH [7]", "value": "Active"},
      {"measurement": "Activity", "setting": "NALM-6", "value": "tde"},
      {"measurement": "Activity", "setting": "REH [8]", "value": 0.77, "unit": "%"},
      {"measurement": "GI50", "setting": "[9]", "value": 3.2, "unit": "µM"},
      {"measurement": "LC50", "setting": "[9]", "value": 81.3, "unit": "µM"},
      {"measurement": "TGI", "setting": "[9]", "value": 19.5, "unit": "µM"},
      {"measurement": "GI50", "setting": "[10]", "value": 3, "unit": "µM"},
      {"measurement": "TGI", "setting": "[10]", "value": 24.6, "unit": "µM"},
      {"measurement": "GI50", "setting": "[11]", "value": 2.2, "unit": "µM"},
      {"measurement": "TGI", "setting": "[11]", "value": 10, "unit": "µM"},
      {"measurement": "CC50", "setting": "[11]; read-out: LC50 (the source's name)", "value": 81.3, "unit": "µM"},
      {"measurement": "Activity", "setting": "K562", "value": "tde"},
      {"measurement": "Activity", "setting": "REH [12]", "value": "Active"}
    ]}
  ]
}
